Results on 22 compounds are retold here after ChEMBL document CHEMBL2040794, “Synthesis and structure-activity analysis of new phosphonium salts with potent activity against African trypanosomes” (J Med Chem, 2012).

Usually EC50 stands for the concentration at which the effect is half-maximal. Lower therefore signals higher potency in that assay.

The subject of data set [1] is Trypanosoma brucei rhodesiense. In words: Antitrypanosomal activity against Trypanosoma brucei rhodesiense STIB900 infected in rat L6 cells after 72 hrs by alamar blue assay. Type of data set: functional, organism-based. The conditions noted are these: Trypanosoma brucei, STIB900, 72 h. Background: Resazurin is reduced to fluorescent resorufin, in cell work by metabolically active cells.

A further data set deals with L6. In words: Cytotoxicity against rat L6 cells after 72 hrs by alamar blue assay. Type of data set: cell-based. To be noted: Rattus norvegicus, L6, 72 h.
Data set [2] has as its system Trypanosoma brucei brucei. In words: Antitrypanosomal activity against wild type Trypanosoma brucei brucei Lister 427 after 3 days by alamar blue assay. Type of data set: functional, organism-based. To be noted: Trypanosoma brucei, Lister 427, 72 h. The procedure, abridged: (§1)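 Bloodstream-form T. b. brucei (wild-type s427; TbAT1-KO, made from s427 by TbAT1 deletion; B48, selected from TbAT1-KO in vitro on pentamidine, lacking functional HAPT1). Cells were exposed to compound for 48 h, then resazurin (Alamar blue) was added for a further 24 h. A single fluorescence reading gave EC50.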

The subject of data set [3] is Trypanosoma brucei brucei. As to the kind of experiment: Antitrypanosomal activity against diminazene aceturate-resistant TbAT1 gene-deficient Trypanosoma brucei brucei AT1-KO after 3 days by alamar blue assay. The class given is functional, organism-based. To be noted: Trypanosoma brucei, AT1-KO, 72 h. The procedure, abridged:
as §1

In data set [4] the test system is Trypanosoma brucei brucei. In words: Resistance factor, ratio of EC50 for diminazene aceturate-resistant TbAT1 gene-deficient Trypanosoma brucei brucei AT1-KO to EC50 for wild type Trypanosoma brucei brucei Lister 427. Type of data set: functional. An outline of the steps: (§2)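 Resistance factor is the EC50 in the resistant line (TbAT1-KO or B48) divided by the EC50 in wild-type s427. […] Resistant and wild-type EC50s were compared by Student t-test.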

Data set [5] relates to Trypanosoma brucei brucei. As to the kind of experiment: Antitrypanosomal activity against diminazene-, pentamidine-, and melaminophenyl arsenical-resistant HAPT1-deficient Trypanosoma brucei brucei B48 after 3 days by alamar blue assay. The class given is functional, organism-based. To be noted: Trypanosoma brucei, B48, 72 h. The procedure, abridged: as §1
Data set [6] deals with Trypanosoma brucei brucei. In words: Resistance factor, ratio of EC50 for diminazene-, pentamidine-, and melaminophenyl arsenical-resistant HAPT1-deficient Trypanosoma brucei brucei B48 to EC50 for wild type Trypanosoma brucei brucei Lister 427. Type of data set: functional. The procedure, abridged:
as §2

Data set [7] is described as follows: Cytotoxicity against human HEK cells after 3 days by alamar blue assay. The class given is cell-based, HEK293. The conditions noted are these: Homo sapiens, HEK293, 72 h. The procedure, abridged: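 Human embryonic kidney cells tested by resazurin (Alamar blue) assay: 48 h with compound, then 24 h more after dye addition, single reading; EC₅₀ derived.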
The nature of data set [8]: Selectivity index, ratio of EC50 for human HEK cells to EC50 for wild type Trypanosoma brucei brucei Lister 427. Type of data set: toxicity, cell-based, HEK293. The conditions noted are these: HEK cells, read-out: Ratio EC50. The procedure, abridged:
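Ratio of EC₅₀ in HEK cells to EC₅₀ in wild-type T. b. brucei s427, both from resazurin assays.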

Some results are limits rather than exact numbers.

As for `O=C(c1ccc(C[P+](c2ccc(C(F)(F)F)cc2)(c2ccc(C(F)(F)F)cc2)c2ccc(C(F)(F)F)cc2)cc1)c1ccc(C[P+](c2ccc(C(F)(F)F)cc2)(c2ccc(C(F)(F)F)cc2)c2ccc(C(F)(F)F)cc2)cc1.[Br-].[Br-]`, the EC50 in data set [1] was 16.4 µM; in the data set with L6, 25 µM; in data set [2] it was 5.05 µM; in [3], 8.51 µM; in [5] it was 2.73 µM; in data set [7], more than 300 µM. The figures for the “Ratio EC50” value in data set [4] and in data set [6] were 1.7 and 0.5, respectively. Further, the selectivity ratio in [8] is more than 60.

For `CC(C)C[P+](Cc1ccc(C(=O)c2ccccc2)cc1)(CC(C)C)CC(C)C.[Br-]`, the EC50 in data set [1] was 4.48 µM; in the data set with L6 it was more than 209 µM; in data set [2], 5.9 µM; in data set [3], 6.1 µM; in data set [5], 6.28 µM; in [7], more than 300 µM. Further, the entries for the “Ratio EC50” value in [4] and in [6] were 1 and 1.1, respectively. The selectivity ratio in [8] is more than 50.

For the compound `CC(C)[P+](Cc1ccc(C(=O)c2ccc(C[P+](C(C)C)(C(C)C)C(C)C)cc2)cc1)(C(C)C)C(C)C.[Br-].[Br-]`, the EC50 in [1] is 9.6 µM; in the data set on L6 it was more than 130 µM; in [2] it was 20.6 µM; in data set [3], 33.4 µM; in [5] it was 38.8 µM. The “Ratio EC50” value is 1.6 in data set [4] and 1.9 in [6].

`N=C(N)c1ccc(/N=N/Nc2ccc(C(=N)N)cc2)cc1` [DIMINAZENE]: the half-maximal effective concentration (EC50) in data set [2] was found to be 0.517 µM; in [5] it was 2.62 µM. Moreover, the “Ratio EC50” value in data set [4] stood at 4.6; in data set [6], 5.1.

Turning to `CC(C)C[P+](Cc1ccc(S(=O)(=O)c2ccc(C[P+](CC(C)C)(CC(C)C)CC(C)C)cc2)cc1)(CC(C)C)CC(C)C.[Br-].[Br-]`, the EC50 in data set [1] was 6.31 µM; with L6, more than 111 µM; in [2], 16.7 µM; in data set [3] it was 13.6 µM; in data set [5] it was 13.3 µM. Further, the “Ratio EC50” value in [4] and in [6] was 0.8 throughout.

Take `FC(F)(F)c1ccc([P+](Cc2ccc(Cc3ccc(C[P+](c4ccc(C(F)(F)F)cc4)(c4ccc(C(F)(F)F)cc4)c4ccc(C(F)(F)F)cc4)cc3)cc2)(c2ccc(C(F)(F)F)cc2)c2ccc(C(F)(F)F)cc2)cc1.[Br-].[Br-]`: the EC50 came to 1.72 µM in [1]; 7.52 µM with L6; 0.23 µM in data set [2]; 0.37 µM in data set [3]; 0.28 µM in [5]; 77.1 µM in data set [7]. Further, the “Ratio EC50” value was 1.6 in data set [4] and 1.2 in data set [6]. The selectivity ratio in data set [8] came to 338.

For `Fc1c(F)c(F)c([P+](Cc2ccc(Oc3ccc(C[P+](c4ccccc4)(c4ccccc4)c4c(F)c(F)c(F)c(F)c4F)cc3)cc2)(c2ccccc2)c2ccccc2)c(F)c1F.[Br-].[Br-]`, the EC50 in [1] is 12.8 µM; with L6, 5.35 µM; in data set [2] it was 23.2 µM; in [3] it was 9.9 µM; in data set [5], 6.68 µM; in data set [7], more than 300 µM. Moreover, the “Ratio EC50” value is 0.4 in data set [4] and 0.3 in data set [6]. In addition, the selectivity ratio in data set [8] is more than 10.

Turning to `C[P+](C)(Cc1ccc(Oc2ccc(C[P+](C)(C)c3ccccc3)cc2)cc1)c1ccccc1.[Br-].[Br-]`, the EC50 was 3.83 µM in data set [1]; 84.5 µM in the data set with L6; 7.22 µM in data set [2]; 6.52 µM in [3]; 6.15 µM in [5]; more than 300 µM in [7]. Also, the “Ratio EC50” value in [4] and in data set [6] was 0.9 each time. The selectivity ratio in data set [8] was more than 40.

Consider `CC(C)C[P+](Cc1ccc(C(=O)c2ccc(C[P+](CC(C)C)(CC(C)C)CC(C)C)cc2)cc1)(CC(C)C)CC(C)C.[Br-].[Br-]`, for which the EC50 is 1.46 µM in [1]; more than 116 µM with L6; 2.62 µM in data set [2]; 8.34 µM in data set [3]; 6.3 µM in [5]; more than 300 µM in [7]. The “Ratio EC50” value stood at 3.2 in data set [4] and 2.4 in [6]. For the same compound, in [8], the selectivity ratio was more than 110.

`CC(C)C[P+](Cc1ccc(Oc2ccc(C[P+](CC(C)C)(CC(C)C)CC(C)C)cc2)cc1)(CC(C)C)CC(C)C.[Br-].[Br-]`: the 50% effective concentration (EC50) is 1.62 µM in data set [1]; 51.1 µM with L6; 0.59 µM in data set [2]; 0.8 µM in data set [3]; 1.06 µM in data set [5]; more than 300 µM in data set [7]. In addition, the “Ratio EC50” value in data set [4] was found to be 1.3; in [6] it was 1.8. In data set [8], the selectivity ratio is more than 507.

With `CCC[P+](CCC)(CCC)Cc1ccc(C(=O)c2ccc(C[P+](CCC)(CCC)CCC)cc2)cc1.[Br-].[Br-]`, the EC50 is 8.5 µM in data set [1]; more than 130 µM in the data set on L6; 19.7 µM in [2]; 27.2 µM in [3]; 31.3 µM in data set [5]. In addition, the “Ratio EC50” value in data set [4] was 1.4; in [6] it was 1.6.

Take `CC[P+](CC)(CC)Cc1ccc(C(=O)c2ccccc2)cc1`: the EC50 in data set [1] is more than 254 µM; with L6, more than 254 µM; in data set [2] it was more than 100 µM; in [3] it was more than 100 µM; in data set [5], more than 100 µM; in data set [7], more than 300 µM.

For `C[P+](C)(Cc1ccc(C(=O)c2ccccc2)cc1)c1ccccc1.[Br-]`, the EC50 in data set [1] is 16.9 µM; with L6, more than 241 µM; in data set [2] it was 42.7 µM; in data set [3], 46.6 µM; in [5], 45.8 µM; in [7], more than 300 µM. The “Ratio EC50” value in [4] and in data set [6] was 1.1 throughout. Besides, the selectivity ratio in [8] is more than 7.

For `COc1cc([C@@H]2c3cc4c(cc3[C@H](O)[C@H]3COC(=O)[C@H]23)OCO4)cc(OC)c1OC` [PODOFILOX], the midpoint of the response with L6, the EC50, lay at 0.012 µM.

As for `O=C(c1ccc(C[P+](c2ccco2)(c2ccco2)c2ccco2)cc1)c1ccc(C[P+](c2ccco2)(c2ccco2)c2ccco2)cc1.[Br-].[Br-]`, the EC50 in data set [1] is 13.8 µM; with L6, 86 µM; in data set [2], 36.9 µM; in data set [3], 33.8 µM; in data set [5], 21.7 µM. For the same compound, the “Ratio EC50” value in data set [4] is given as 0.9; in data set [6] it was 0.6.

Take `CC(=O)N(c1ccc(C[P+](CC(C)C)(CC(C)C)CC(C)C)cc1)c1ccc(C[P+](CC(C)C)(CC(C)C)CC(C)C)cc1`: the concentration for a half-maximal effect (EC50) is 11.4 µM in data set [1] and more than 112 µM with L6.

Regarding `CC[P+](CC)(CC)Cc1ccc(C(=O)c2ccc(C[P+](CC)(CC)CC)cc2)cc1`, the EC50 in data set [1] was 77.8 µM; with L6 it was more than 149 µM; in data set [2], more than 100 µM; in [3] it was more than 100 µM; in data set [5], more than 100 µM; in data set [7] it was more than 300 µM.

Regarding `Fc1c(F)c(F)c([P+](Cc2ccc(Cc3ccc(C[P+](c4ccccc4)(c4ccccc4)c4c(F)c(F)c(F)c(F)c4F)cc3)cc2)(c2ccccc2)c2ccccc2)c(F)c1F.[Br-].[Br-]`, the EC50 in [1] was 16 µM; in [2], 2.68 µM; in [3], 3.79 µM; in data set [5], 2.74 µM; in data set [7] it was more than 300 µM. The “Ratio EC50” value in [4] was 1.4; in [6], 1. Moreover, the selectivity ratio in data set [8] was more than 110.

As for `C[P+](C)(Cc1ccc(C(=O)c2ccc(C[P+](C)(C)c3ccccc3)cc2)cc1)c1ccccc1.[Br-].[Br-]`, the EC50 was 8.8 µM in data set [1]; more than 139 µM in the data set with L6; 19.2 µM in data set [2]; 28.8 µM in data set [3]; 24.6 µM in data set [5]. Further, the entries for the “Ratio EC50” value in [4] and in [6] were 1.5 and 1.3, respectively.

Turning to `Nc1nc(N)nc(Nc2ccc([As]3SCC(CO)S3)cc2)n1` (configuration not stated) [MELARSOPROL], the response in [1] was half-maximal at 0.0075 µM (EC50).

`O=S(=O)([O-])c1cccc([P+](Cc2ccc(Cc3ccc(C[P+](c4ccccc4)(c4ccccc4)c4cccc(S(=O)(=O)[O-])c4)cc3)cc2)(c2ccccc2)c2ccccc2)c1`: the EC50 in data set [1] is more than 92 µM; in the data set on L6, more than 92 µM; in data set [2], more than 100 µM; in data set [3], more than 100 µM; in data set [5] it was more than 100 µM; in [7], more than 300 µM.

For the compound `O=S(=O)([O-])c1cccc([P+](Cc2ccc(Oc3ccc(C[P+](c4ccccc4)(c4ccccc4)c4cccc(S(=O)(=O)[O-])c4)cc3)cc2)(c2ccccc2)c2ccccc2)c1`, the EC50 in data set [1] is more than 92 µM; in the data set with L6, 90.5 µM; in [2], more than 100 µM; in data set [3] it was more than 100 µM; in data set [5], more than 100 µM; in data set [7] it was more than 300 µM.
